# pIC50: −log10 of the molar value.
# Columns and labels:
# OVCAR-3 = test: Growth inhibition of human OVCAR-3 cells; format: functional
# LOX IMVI = test: Growth inhibition of human LOXIMVI cells; format: functional
# UACC-62 = test: Growth inhibition of human UACC62 cells; format: functional
# K562 = test: Growth inhibition of human K562 cells; format: functional
# HCC 2998 = test: Growth inhibition of human HCC2998 cells; format: functional
# NCI-H522 = test: Growth inhibition of human NCI-H522 cells; format: functional
# SNB-75 = test: Growth inhibition of human SNB75 cells; format: functional
# UGT1A1 = UGT1A1 (Homo sapiens, UniProt P22309); test: Inhibition of human UGT1A1 at 10 uM
# Sequence of UGT1A1 (P22309 whole entry): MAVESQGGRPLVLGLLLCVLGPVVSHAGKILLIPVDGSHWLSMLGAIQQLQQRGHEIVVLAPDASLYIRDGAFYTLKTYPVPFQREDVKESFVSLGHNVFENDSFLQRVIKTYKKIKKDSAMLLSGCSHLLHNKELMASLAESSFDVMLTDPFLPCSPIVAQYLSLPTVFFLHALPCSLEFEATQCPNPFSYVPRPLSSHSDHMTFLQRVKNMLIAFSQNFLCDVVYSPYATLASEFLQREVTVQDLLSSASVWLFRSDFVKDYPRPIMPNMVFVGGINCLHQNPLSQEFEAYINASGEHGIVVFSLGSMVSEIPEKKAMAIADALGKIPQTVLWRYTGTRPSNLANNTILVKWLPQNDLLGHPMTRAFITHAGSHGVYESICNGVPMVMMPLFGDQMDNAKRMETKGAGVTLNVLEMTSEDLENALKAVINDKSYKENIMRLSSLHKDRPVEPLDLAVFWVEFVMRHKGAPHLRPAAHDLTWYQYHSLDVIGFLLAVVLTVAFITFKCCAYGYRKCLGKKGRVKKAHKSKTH
# Malme-3M = test: Growth inhibition of human MALME-3M cells; format: functional
# HCT-116 [1] = test: Growth inhibition of human HCT116 cells; format: functional
# MCF7 = test: Growth inhibition of human MCF7 cells; format: functional
# A549 = test: Growth inhibition of human A549 cells; format: functional
# SK-MEL-5 = test: Growth inhibition of human SK-MEL-5 cells; format: functional
# NCI-H322M = test: Growth inhibition of human NCI-H322M cells; format: functional
# SNB-19 = test: Growth inhibition of human SNB19 cells; format: functional
# HT-29 = test: Growth inhibition of human HT-29 cells; format: functional
# M14 = test: Growth inhibition of human M14 cells; format: functional
# OVCAR-4 = test: Growth inhibition of human OVCAR4 cells; format: functional
# U-251 = test: Growth inhibition of human U251 cells; format: functional
# HCT-116 [2] = test: Cytotoxicity against human HCT116 cells after 48 hrs by MTT assay; format: functional, cell-based; details: HCT-116, 48 h
# Summary of the method: (§1)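 Cells exposed to a range of compound concentrations for 48 h, washed once with PBS, then incubated with MTT for 2 h. Formazan dissolved in DMSO and absorbance read at 570 nm. IC50 taken as the concentration giving 50% inhibition of proliferation.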
# HL-60 = test: Cytotoxicity against human HL60 cells after 48 hrs by MTT assay; format: functional, cell-based; details: HL-60, 48 h; summary of the method: as §1
# HOP-62 = test: Growth inhibition of human HOP62 cells; format: functional
# UACC-257 = test: Growth inhibition of human UACC257 cells; format: functional
# [3] = Growth inhibition of human […] cells; format: functional
# IGROV-1 = test: Growth inhibition of human IGROV1 cells; format: functional
# [4] = Cytotoxicity against human Hep3B cells after 48 hrs by MTT assay; format: functional, cell-based, Hep 3B2; summary of the method: as §1
# [5] = target: Tyrosine-protein kinase Yes (Homo sapiens) (UniProt P07947); test: Inhibition of human YES1 at 10 uM
# Sequence of Tyrosine-protein kinase Yes (Homo sapiens) (P07947 2-543 limits assumed): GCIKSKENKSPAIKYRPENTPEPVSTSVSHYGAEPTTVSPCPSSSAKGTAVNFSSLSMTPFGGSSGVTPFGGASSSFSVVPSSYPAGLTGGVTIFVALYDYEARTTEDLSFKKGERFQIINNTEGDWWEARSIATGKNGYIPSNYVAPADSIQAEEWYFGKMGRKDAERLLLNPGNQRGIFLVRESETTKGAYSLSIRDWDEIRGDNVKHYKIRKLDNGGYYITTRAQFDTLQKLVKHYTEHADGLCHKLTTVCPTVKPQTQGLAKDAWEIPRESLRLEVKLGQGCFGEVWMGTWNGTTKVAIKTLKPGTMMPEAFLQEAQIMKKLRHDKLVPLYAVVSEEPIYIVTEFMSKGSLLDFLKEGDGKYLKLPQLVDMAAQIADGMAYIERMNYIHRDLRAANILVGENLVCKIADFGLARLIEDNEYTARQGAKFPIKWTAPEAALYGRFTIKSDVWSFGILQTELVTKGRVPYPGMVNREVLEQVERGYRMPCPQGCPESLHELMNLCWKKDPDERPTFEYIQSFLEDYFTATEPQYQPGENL
# SK-MEL-2 = test: Growth inhibition of human SK-MEL-2 cells; format: functional
# T47D = test: Growth inhibition of human T47D cells; format: functional
# CCRF-CEM = test: Growth inhibition of human CCRF-CEM cells; format: functional
# KM12 = test: Growth inhibition of human KM12 cells; format: functional
# CYP1A2 = CYP1A2 (Homo sapiens, UniProt P05177); test: Inhibition of human CYP1A2 at 10 uM; format: ADME
# Sequence of CYP1A2 (P05177 whole entry): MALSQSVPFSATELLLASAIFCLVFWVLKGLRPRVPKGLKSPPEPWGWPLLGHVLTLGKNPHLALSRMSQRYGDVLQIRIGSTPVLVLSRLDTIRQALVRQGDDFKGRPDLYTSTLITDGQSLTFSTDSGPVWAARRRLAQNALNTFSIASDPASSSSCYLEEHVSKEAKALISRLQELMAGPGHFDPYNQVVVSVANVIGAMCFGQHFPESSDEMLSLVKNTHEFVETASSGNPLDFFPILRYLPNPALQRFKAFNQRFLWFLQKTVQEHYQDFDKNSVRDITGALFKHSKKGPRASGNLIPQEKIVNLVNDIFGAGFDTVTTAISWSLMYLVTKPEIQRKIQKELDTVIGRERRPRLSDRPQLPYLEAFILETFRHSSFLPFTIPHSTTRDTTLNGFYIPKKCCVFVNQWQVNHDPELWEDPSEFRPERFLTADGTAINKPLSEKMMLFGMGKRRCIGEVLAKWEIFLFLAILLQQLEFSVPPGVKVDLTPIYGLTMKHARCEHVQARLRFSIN
# [6] = target: Phosphodiesterase 4 (Homo sapiens) (UniProt P27815+Q08499+Q07343+Q08493); test: Inhibition of human PDE4 at 10 uM; format: protein assay
# SF-539 = test: Growth inhibition of human SF539 cells; format: functional
# ACHN = test: Growth inhibition of human ACHN cells; format: functional
# HOP-92 = test: Growth inhibition of human HOP92 cells; format: functional
# SK-OV-3 = test: Growth inhibition of human SKOV3 cells; format: functional
# A498 = test: Growth inhibition of human A498 cells; format: functional
# SF-268 = test: Growth inhibition of human SF268 cells; format: functional
# OVCAR-8 = test: Growth inhibition of human OVCAR8 cells; format: functional
# 786-0 = test: Growth inhibition of human 786-0 cells; format: functional
# NCI-H226 = test: Growth inhibition of human NCI-H226 cells; format: functional
# BT-549 = test: Growth inhibition of human BT549 cells; format: functional
# TK-10 = test: Growth inhibition of human TK10 cells; format: functional
# [7] = read-out: pLC50 (the source's name) (converted)
structure (smiles),measurement,setting,value
COc1ccc2[nH]c(-c3cccc(F)c3)cc(=O)c2c1O,GI50,OVCAR-3,0.0191 µM
same,CC50,OVCAR-3; [7],30.2 µM
same,TGI,OVCAR-3; read-out: pTGI (converted),0.0407 µM
same,GI50,LOX IMVI,0.0912 µM
same,CC50,LOX IMVI; [7],> 100 µM
same,TGI,LOX IMVI; read-out: pTGI (converted),57.5 µM
same,GI50,UACC-62,0.0309 µM
same,CC50,UACC-62; [7],93.3 µM
same,TGI,UACC-62; read-out: pTGI (converted),20 µM
same,GI50,K562,0.024 µM
same,CC50,K562; [7],> 100 µM
same,TGI,K562; read-out: pTGI (converted),0.204 µM
same,GI50,HCC 2998,0.0324 µM
same,CC50,HCC 2998; [7],16.2 µM
same,TGI,HCC 2998; read-out: pTGI (converted),0.0661 µM
same,GI50,NCI-H522,0.0144 µM
same,CC50,NCI-H522; [7],0.0977 µM
same,TGI,NCI-H522; read-out: pTGI (converted),0.038 µM
same,GI50,SNB-75,0.0151 µM
same,CC50,SNB-75; [7],44.7 µM
same,TGI,SNB-75; read-out: pTGI (converted),0.0589 µM
same,inhibition at 10 µM,UGT1A1,86%
same,CC50,Malme-3M; [7],> 100 µM
same,TGI,Malme-3M; read-out: pTGI (converted),52.5 µM
same,GI50,HCT-116 [1],0.0331 µM
same,CC50,HCT-116 [1]; [7],29.5 µM
same,TGI,HCT-116 [1]; read-out: pTGI (converted),1.78 µM
same,GI50,MCF7,0.0302 µM
same,CC50,MCF7; [7],> 100 µM
same,TGI,MCF7; read-out: pTGI,> 100 µM
same,GI50,A549,0.0417 µM
same,CC50,A549; [7],93.3 µM
same,TGI,A549; read-out: pTGI (converted),14.8 µM
same,GI50,SK-MEL-5,0.0295 µM
same,CC50,SK-MEL-5; [7],18.2 µM
same,TGI,SK-MEL-5; read-out: pTGI (converted),0.2 µM
same,GI50,NCI-H322M,0.851 µM
same,CC50,NCI-H322M; [7],> 100 µM
same,TGI,NCI-H322M; read-out: pTGI,> 100 µM
same,GI50,SNB-19,0.0288 µM
same,CC50,SNB-19; [7],> 100 µM
same,TGI,SNB-19; read-out: pTGI (converted),0.437 µM
same,GI50,HT-29,0.0288 µM
same,CC50,HT-29; [7],15.5 µM
same,TGI,HT-29; read-out: pTGI (converted),0.0759 µM
same,GI50,M14,0.0191 µM
same,CC50,M14; [7],70.8 µM
same,GI50,OVCAR-4,0.0437 µM
same,CC50,OVCAR-4; [7],> 100 µM
same,TGI,OVCAR-4; read-out: pTGI (converted),9.12 µM
same,GI50,U-251,0.0427 µM
same,CC50,U-251; [7],55 µM
same,TGI,U-251; read-out: pTGI (converted),14.5 µM
same,pIC50,HCT-116 [2],7.15
same,pIC50,HL-60,7.52
same,GI50,HOP-62,0.0501 µM
same,CC50,HOP-62; [7],42.7 µM
same,TGI,HOP-62; read-out: pTGI (converted),14.5 µM
same,GI50,UACC-257,0.0339 µM
same,CC50,UACC-257; [7],> 100 µM
same,TGI,UACC-257; read-out: pTGI,> 100 µM
same,GI50,[3],0.0331 µM
same,CC50,[3]; [7],> 100 µM
same,TGI,[3]; read-out: pTGI (converted),16.2 µM
same,GI50,IGROV-1,0.0269 µM
same,TGI,IGROV-1; read-out: pTGI (converted),0.0933 µM
same,pIC50,[4],7.15
same,inhibition,[5],68%
same,GI50,SK-MEL-2,0.0724 µM
same,CC50,SK-MEL-2; [7],77.6 µM
same,TGI,SK-MEL-2; read-out: pTGI (converted),15.8 µM
same,GI50,T47D,0.0282 µM
same,CC50,T47D; [7],87.1 µM
same,GI50,CCRF-CEM,0.0347 µM
same,CC50,CCRF-CEM; [7],> 100 µM
same,TGI,CCRF-CEM; read-out: pTGI,> 100 µM
same,GI50,KM12,0.0275 µM
same,CC50,KM12; [7],5.5 µM
same,TGI,KM12; read-out: pTGI (converted),0.151 µM
same,inhibition at 10 µM,CYP1A2,85%
same,inhibition,[6],55%
same,GI50,SF-539,0.0263 µM
same,CC50,SF-539; [7],18.6 µM
same,TGI,SF-539; read-out: pTGI (converted),0.0977 µM
same,GI50,ACHN,0.0977 µM
same,CC50,ACHN; [7],> 100 µM
same,TGI,ACHN; read-out: pTGI (converted),33.9 µM
same,GI50,HOP-92,4.9 µM
same,CC50,HOP-92; [7],> 100 µM
same,TGI,HOP-92; read-out: pTGI (converted),36.3 µM
same,GI50,SK-OV-3,0.0355 µM
same,CC50,SK-OV-3; [7],37.2 µM
same,TGI,SK-OV-3; read-out: pTGI (converted),10.7 µM
same,GI50,A498,0.0246 µM
same,CC50,A498; [7],41.7 µM
same,TGI,A498; read-out: pTGI (converted),0.209 µM
same,GI50,SF-268,0.0617 µM
same,CC50,SF-268; [7],89.1 µM
same,TGI,SF-268; read-out: pTGI (converted),15.5 µM
same,GI50,OVCAR-8,0.0562 µM
same,CC50,OVCAR-8; [7],81.3 µM
same,TGI,OVCAR-8; read-out: pTGI (converted),16.2 µM
same,GI50,786-0,0.0501 µM
same,CC50,786-0; [7],89.1 µM
same,TGI,786-0; read-out: pTGI (converted),16.2 µM
same,GI50,NCI-H226,1.82 µM
same,CC50,NCI-H226; [7],> 100 µM
same,TGI,NCI-H226; read-out: pTGI (converted),31.6 µM
same,GI50,BT-549,0.145 µM
same,CC50,BT-549; [7],> 100 µM
same,TGI,BT-549; read-out: pTGI (converted),26.9 µM
same,GI50,TK-10,1.78 µM
same,CC50,TK-10; [7],> 100 µM
same,TGI,TK-10; read-out: pTGI (converted),67.6 µM

# From ChEMBL document CHEMBL1275391, “Design, synthesis, and preclinical evaluation of new 5,6- (or 6,7-) disubstituted-2-(fluorophenyl)quinolin-4-one derivatives as potent antitumor agents” (J Med Chem, 2010)
